Reference: ChEMBL document CHEMBL1140069, “In vitro antifungal activity of polyfunctionalized 2-(hetero)arylquinolines prepared through imino Diels-Alder reactions” (2008)
Converted amounts (≈) assume the structure as drawn.

Experiments:
Type in all cases: functional
Candida albicans [1] = experiment: Antimicrobial activity against Candida albicans C128 isolate at 25 ug/ml after 24 hrs
In short: (§1)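 Growth-inhibition microplate test. Strains are grown on Sabouraud-chloramphenicol agar for 48 h at 30 °C, and inoculum is added to RPMI-1640 containing compound at a final 100–6.25, with DMSO ≤2%. Each strain has a growth control (same DMSO, no compound) and a sterility control.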

Saccharomyces cerevisiae = experiment: Antifungal activity against Saccharomyces cerevisiae ATCC 9763 after 48 hrs by broth microdilution technique; details: ATCC 9763, 48 h
In short: (§2)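 CLSI broth microdilution: M-27 A2 for yeasts and M-38 A for filamentous fungi. Medium is RPMI-1640 buffered to pH 7.0 with MOPS. Compound is diluted twofold from 250 to 0.98, final DMSO ≤2%. Inoculum is 1–5 × 10³ CFU/mL. Plates are incubated at 35 °C in a moist, dark chamber and read visually at 48 h. MIC100 is the lowest concentration giving total growth inhibition versus drug-free control.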

Candida albicans [2] = experiment: Antimicrobial activity against Candida albicans C128 isolate at 50 ug/ml after 24 hrs; in short: as §1
Candida tropicalis [3] = experiment: Antimicrobial activity against Candida tropicalis C131 isolate at 25 ug/ml after 24 hrs
In short: (§3)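 Percent growth inhibition in 96-well microplates. Compound stocks in DMSO (≤2%) were diluted in RPMI-1640 to final 100–6.25 µg/mL, and 100 µL inoculum was added (final 200 µL). Controls were a growth well (inoculum with matching DMSO, no compound) and a sterility well (no inoculum). Inhibition was calculated against growth and sterility wells.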

Cryptococcus neoformans [4] = experiment: Antimicrobial activity against Cryptococcus neoformans ATCC 32264 at 6.25 ug/ml after 48 hrs; details: ATCC 32264, 48 h; in short: as §3
Candida albicans [5] = experiment: Antimicrobial activity against Candida albicans C129 isolate at 50 ug/ml after 24 hrs; in short: as §1
Pichia kudriavzevii [6] = experiment: Antimicrobial activity against Candida krusei C117 isolate at 6.25 ug/ml after 24 hrs; in short: as §3
Aspergillus fumigatus = experiment: Antifungal activity against Aspergillus fumigatus ATTC 26934 after 48 hrs by broth microdilution technique; in short: as §2
Candida albicans [7] = experiment: Antimicrobial activity against Candida albicans C126 isolate at 25 ug/ml after 24 hrs; in short: as §1
Cryptococcus neoformans [8] = experiment: Antimicrobial activity against Cryptococcus neoformans IM 972751 isolate at 12.5 ug/ml after 48 hrs
In short: (§4)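 Clinical Cryptococcus isolates kept on Sabouraud-dextrose agar slopes; inoculum 1–5 × 10³ CFU/mL. Quinoline DMSO stocks were diluted in RPMI-1640 to final 100–6.25 µg/mL, with DMSO ≤2%. An equal volume of inoculum was added (200 µL per well). Run in triplicate.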

Cryptococcus neoformans [9] = experiment: Antimicrobial activity against Cryptococcus neoformans IM 031706 isolate at 6.25 ug/ml after 48 hrs; in short: as §3
Cryptococcus neoformans [10] = experiment: Antimicrobial activity against Cryptococcus neoformans IM 031706 isolate at 50 ug/ml after 48 hrs; in short: as §3
Cryptococcus neoformans [11] = experiment: Antimicrobial activity against Cryptococcus neoformans IM 052470 isolate at 50 ug/ml after 48 hrs; in short: as §3
Cryptococcus neoformans [12] = experiment: Antimicrobial activity against Cryptococcus neoformans IM 972724 isolate at 25 ug/ml after 48 hrs; in short: as §4
Cryptococcus neoformans [13] = experiment: Antimicrobial activity against Cryptococcus neoformans IM 031631 isolate at 12.5 ug/ml after 48 hrs; in short: as §3
Cryptococcus neoformans [14] = experiment: Antimicrobial activity against Cryptococcus neoformans ATCC 32264 at 25 ug/ml after 48 hrs; details: ATCC 32264, 48 h; in short: as §3
Candida albicans [15] = experiment: Antimicrobial activity against Candida albicans ATCC 10231 at 50 ug/ml after 24 hrs; details: ATCC 10231, 24 h; in short: as §1
Candida albicans [16] = experiment: Antimicrobial activity against Candida albicans C127 isolate at 50 ug/ml after 24 hrs; details: C127, 24 h; in short: as §1
Pichia kudriavzevii [17] = experiment: Antimicrobial activity against Candida krusei C117 isolate at 50 ug/ml after 24 hrs; in short: as §3
Candida albicans [18] = experiment: Antimicrobial activity against Candida albicans C129 isolate at 12.5 ug/ml after 24 hrs; in short: as §1
Candida albicans [19] = experiment: Antimicrobial activity against Candida albicans C127 isolate at 6.25 ug/ml after 24 hrs; details: C127, 24 h; in short: as §1
[20] = test system: Trichophyton mentagrophytes; experiment: Antifungal activity against Trichophyton mentagrophytes ATCC 9972 after 48 hrs by broth microdilution technique; details: ATCC 9972, 48 h; in short: as §2
Nakaseomyces glabratus = experiment: Antimicrobial activity against Candida glabrata C115 isolate at 25 ug/ml after 24 hrs; in short: as §3
Candida albicans [21] = experiment: Antimicrobial activity against Candida albicans C128 isolate at 6.25 ug/ml after 24 hrs; in short: as §1
Cryptococcus neoformans [22] = experiment: Antimicrobial activity against Cryptococcus neoformans IM 983036 isolate at 100 ug/ml after 48 hrs; in short: as §4
Cryptococcus neoformans [23] = experiment: Antimicrobial activity against Cryptococcus neoformans IM 983036 isolate at 50 ug/ml after 48 hrs; in short: as §4
Cryptococcus neoformans [24] = experiment: Antimicrobial activity against Cryptococcus neoformans IM 972751 isolate at 50 ug/ml after 48 hrs; in short: as §4
Candida tropicalis [25] = experiment: Antimicrobial activity against Candida tropicalis C131 isolate at 100 ug/ml after 24 hrs; in short: as §3
Cryptococcus neoformans [26] = experiment: Antimicrobial activity against Cryptococcus neoformans IM 983040 isolate at 12.5 ug/ml after 48 hrs; in short: as §4
Candida albicans [27] = experiment: Antimicrobial activity against Candida albicans C126 isolate at 50 ug/ml after 24 hrs; in short: as §1
Cryptococcus neoformans [28] = experiment: Antimicrobial activity against Cryptococcus neoformans IM 00319 isolate at 12.5 ug/ml after 48 hrs; in short: as §3
Cryptococcus neoformans [29] = experiment: Antimicrobial activity against Cryptococcus neoformans IM 972724 isolate at 12.5 ug/ml after 48 hrs; in short: as §4
Candida parapsilosis = experiment: Antimicrobial activity against Candida parapsilosis C124 isolate at 12.5 ug/ml after 24 hrs; details: Lodderomyces parapsilosis; in short: as §3
Candida albicans [30] = experiment: Antimicrobial activity against Candida albicans C130 isolate at 6.25 ug/ml after 24 hrs; in short: as §1
Cryptococcus neoformans [31] = experiment: Antimicrobial activity against Cryptococcus neoformans IM 042074 isolate at 25 ug/ml after 48 hrs; in short: as §3
Cryptococcus neoformans [32] = experiment: Antimicrobial activity against Cryptococcus neoformans IM 052470 isolate at 12.5 ug/ml after 48 hrs; in short: as §3
Candida albicans [33] = experiment: Antimicrobial activity against Candida albicans C127 isolate at 25 ug/ml after 24 hrs; details: C127, 24 h; in short: as §1
Candida albicans [34] = experiment: Antimicrobial activity against Candida albicans C130 isolate at 12.5 ug/ml after 24 hrs; in short: as §1
Cryptococcus neoformans [35] = experiment: Antimicrobial activity against Cryptococcus neoformans IM 983040 isolate at 100 ug/ml after 48 hrs; in short: as §4
Cryptococcus neoformans [36] = experiment: Antimicrobial activity against Cryptococcus neoformans IM 031631 isolate at 100 ug/ml after 48 hrs; in short: as §3
Cryptococcus neoformans [37] = experiment: Antimicrobial activity against Cryptococcus neoformans IM 00319 isolate at 6.25 ug/ml after 48 hrs; in short: as §3
Trichophyton rubrum = experiment: Antifungal activity against Trichophyton rubrum C110 after 48 hrs by broth microdilution technique; details: read-out: MIC; in short: as §2
Cryptococcus neoformans [38] = experiment: Antimicrobial activity against Cryptococcus neoformans ATCC 32264 at 100 ug/ml after 48 hrs; details: ATCC 32264, 48 h; in short: as §3
Candida albicans [39] = experiment: Antimicrobial activity against Candida albicans ATCC 10231 at 25 ug/ml after 24 hrs; details: ATCC 10231, 24 h; in short: as §1

SMILES: Cc1cc(-c2ccncc2)nc2ccccc12
- inhibition at 25 µg/mL (Candida albicans [1]): 0%
- MIC (Saccharomyces cerevisiae): 50 µg/mL (≈ 227 µM)
- inhibition at 50 µg/mL (Candida albicans [2]): 15%
- inhibition at 25 µg/mL (Candida tropicalis [3]): 60%
- inhibition at 6.25 µg/mL (Cryptococcus neoformans [4]): 83%
- inhibition at 50 µg/mL (Candida albicans [5]): 82%
- inhibition at 6.25 µg/mL (Pichia kudriavzevii [6]): 0%
- MIC (Aspergillus fumigatus): 50 µg/mL (≈ 227 µM)
- inhibition at 25 µg/mL (Candida albicans [7]): 0%
- inhibition at 12.5 µg/mL (Cryptococcus neoformans [8]): 0%
- inhibition at 6.25 µg/mL (Cryptococcus neoformans [9]): 21%
- inhibition at 50 µg/mL (Cryptococcus neoformans [10]): 69%
- inhibition at 50 µg/mL (Cryptococcus neoformans [11]): 75%
- inhibition at 25 µg/mL (Cryptococcus neoformans [12]): 8%
- inhibition at 12.5 µg/mL (Cryptococcus neoformans [13]): 36%
- inhibition at 25 µg/mL (Cryptococcus neoformans [14]): 100%
- inhibition at 50 µg/mL (Candida albicans [15]): 73%
- inhibition at 50 µg/mL (Candida albicans [16]): 65%
- inhibition at 50 µg/mL (Pichia kudriavzevii [17]): 3%
- inhibition at 12.5 µg/mL (Candida albicans [18]): 3%
- inhibition at 6.25 µg/mL (Candida albicans [19]): 0%
- MIC [20]: 25 µg/mL (≈ 113 µM)
- inhibition at 25 µg/mL (Nakaseomyces glabratus): 4%
- inhibition at 6.25 µg/mL (Candida albicans [21]): 0%
- inhibition at 100 µg/mL (Cryptococcus neoformans [22]): 79%
- inhibition at 50 µg/mL (Cryptococcus neoformans [23]): 69%
- inhibition at 50 µg/mL (Cryptococcus neoformans [24]): 20%
- inhibition at 100 µg/mL (Candida tropicalis [25]): 100%
- inhibition at 12.5 µg/mL (Cryptococcus neoformans [26]): 0%
- inhibition at 50 µg/mL (Candida albicans [27]): 32%
- inhibition at 12.5 µg/mL (Cryptococcus neoformans [28]): 32%
- inhibition at 12.5 µg/mL (Cryptococcus neoformans [29]): 0%
- inhibition at 12.5 µg/mL (Candida parapsilosis): 0%
- inhibition at 6.25 µg/mL (Candida albicans [30]): 0%
- inhibition at 25 µg/mL (Cryptococcus neoformans [31]): 87%
- inhibition at 12.5 µg/mL (Cryptococcus neoformans [32]): 24%
- inhibition at 25 µg/mL (Candida albicans [33]): 0%
- inhibition at 12.5 µg/mL (Candida albicans [34]): 2%
- inhibition at 100 µg/mL (Cryptococcus neoformans [35]): 45%
- inhibition at 100 µg/mL (Cryptococcus neoformans [36]): 100%
- inhibition at 6.25 µg/mL (Cryptococcus neoformans [37]): 12%
- MIC (Trichophyton rubrum): 25 µg/mL (≈ 113 µM)
- inhibition at 100 µg/mL (Cryptococcus neoformans [38]): 100%
- inhibition at 25 µg/mL (Candida albicans [39]): 63%
